Results taken from ChEMBL document CHEMBL4680230, “Discovery of aryl-piperidine derivatives as potential antipsychotic agents using molecular hybridization strategy” (Eur J Med Chem, 2020).
pEC50, pIC50: −log10 of the molar value.

Target: 5-hydroxytryptamine receptor 2A (Homo sapiens, UniProt P28223)
Assay: Antagonist activity at human 5HT2A receptor expressed in CHO-K1 cells measured after 15 mins by FLIPR assay
Assay type: cell-based
Conditions: read-out: IC50; call rule not given here

5-hydroxytryptamine receptor 2A, sequence (P28223 whole entry): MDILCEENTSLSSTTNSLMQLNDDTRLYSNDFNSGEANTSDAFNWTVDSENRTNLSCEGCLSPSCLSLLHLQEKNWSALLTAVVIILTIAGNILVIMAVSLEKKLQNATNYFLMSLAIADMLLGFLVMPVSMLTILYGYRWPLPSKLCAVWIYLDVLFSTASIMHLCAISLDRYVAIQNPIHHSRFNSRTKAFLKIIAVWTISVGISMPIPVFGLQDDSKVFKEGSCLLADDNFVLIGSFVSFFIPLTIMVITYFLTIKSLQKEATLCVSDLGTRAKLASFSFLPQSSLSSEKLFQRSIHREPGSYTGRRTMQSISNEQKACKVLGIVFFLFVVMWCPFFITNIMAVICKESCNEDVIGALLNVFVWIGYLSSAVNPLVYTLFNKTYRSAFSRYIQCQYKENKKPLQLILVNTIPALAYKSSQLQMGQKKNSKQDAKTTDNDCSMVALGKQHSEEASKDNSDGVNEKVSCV

| pIC50 | Structure (SMILES) |
| --- | --- |
| 7.95 | N#Cc1ccc(S(=O)(=O)N(CCCN2CCC(c3noc4cc(F)ccc34)CC2)C2COC2)cc1 |
| 5.66 | O=C(c1ccccc1)N(CCCN1CCN(c2cccc(Cl)c2Cl)CC1)C1COC1 |
| 7.46 | O=S(=O)(c1ccc(Cl)cc1)N(CCCN1CCC(c2noc3cc(F)ccc23)CC1)C1COC1 |
| 5.11 | O=C(c1ccccc1)N(CCCN1CCN(c2ccccn2)CC1)CC1CC1 |
| 5.12 | CCCN(CCCN1CCN(c2ccccn2)CC1)C(=O)c1ccccc1 |
| 7.39 | O=C(c1ccccc1)N(CCCN1CCC(c2noc3cc(F)ccc23)CC1)CC1CC1 |
| 7.14 | CCCN(CCCN1CCC(c2noc3cc(F)ccc23)CC1)C(=O)c1ccccc1 |
| 7.73 | O=C(c1ccccc1)N(CCCN1CCC(c2noc3cc(F)ccc23)CC1)C1COC1 |
| 5.70 | CC(C)N(CCCN1CCN(c2cccc(Cl)c2Cl)CC1)C(=O)c1ccccc1 |
| 6.11 | O=C(c1ccccc1)N(CCCN1CCN(c2cccc(Cl)c2Cl)CC1)CC1CC1 |
| 8.03 | O=S(=O)(c1ccccc1)N(CCCN1CCC(c2noc3cc(F)ccc23)CC1)C1COC1 |

Test system: not listed separately
Assay: Half life in mouse liver microsomes measured after 60 mins in presence of NADPH by LC-MS/MS analysis
Assay type: ADME, Microsome
Conditions: not given
Procedure, shortened: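 Mouse liver microsomes (20 mg/ml stock) were incubated with compound in 0.1 M PBS, pH 7.4, at 37 °C. Compound came from a 1 mM methanol stock, diluted in methanol/water. Reaction was started with NADPH (10 mM stock). Aliquots at 0, 5, 10, 20, 40 and 60 min were quenched in cold methanol and centrifuged at 4 °C. Supernatants were analysed by LC-MS/MS.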

| half-life | Structure (SMILES) |
| --- | --- |
| 6.9 min | O=C(c1ccccc1)N(CCCN1CCC(c2noc3cc(F)ccc23)CC1)CC1CC1 |
| 6.2 min | CCCN(CCCN1CCC(c2noc3cc(F)ccc23)CC1)C(=O)c1ccccc1 |
| 173 min | O=C(c1ccccc1)N(CCCN1CCC(c2noc3cc(F)ccc23)CC1)C1COC1 |

Target: T1, 5-hydroxytryptamine receptor 1A (Homo sapiens, UniProt P08908)
T1 sequence (P08908 whole entry): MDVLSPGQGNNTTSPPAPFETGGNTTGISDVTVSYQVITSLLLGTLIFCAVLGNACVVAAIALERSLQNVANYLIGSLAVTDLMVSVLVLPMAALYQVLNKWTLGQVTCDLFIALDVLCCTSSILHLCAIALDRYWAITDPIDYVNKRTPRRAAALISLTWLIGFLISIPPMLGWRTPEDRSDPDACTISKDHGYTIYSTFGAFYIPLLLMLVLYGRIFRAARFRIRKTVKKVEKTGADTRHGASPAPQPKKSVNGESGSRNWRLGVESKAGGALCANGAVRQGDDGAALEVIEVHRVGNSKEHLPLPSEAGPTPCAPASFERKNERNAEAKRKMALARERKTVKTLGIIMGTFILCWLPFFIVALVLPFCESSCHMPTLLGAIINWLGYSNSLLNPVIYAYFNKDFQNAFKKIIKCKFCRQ
Assay: Agonist activity at human 5H1A receptor expressed in HEK293 cells incubated for 60 mins by Eu-cAMP tracer based LANCE ultra cAMP assay
Assay type: functional, cell-based
Conditions: hek293
Procedure, shortened: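 Cell-based TR-FRET cAMP assay on human 5-HT1A receptor-expressing cells. Cells were collected in stimulation buffer, added to the compound, centrifuged briefly and incubated 60 min at room temperature. Eu-cAMP tracer and ULight-anti-cAMP were then added, followed by another 60 min at room temperature before reading. The reference agonist was 8-OH-DPAT. […] came from sigmoidal nonlinear regression.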

| EC50 | Structure (SMILES) |
| --- | --- |
| Not Active | N#Cc1ccc(S(=O)(=O)N(CCCN2CCC(c3noc4cc(F)ccc34)CC2)C2COC2)cc1 |
| Not Active | O=S(=O)(c1ccc(Cl)cc1)N(CCCN1CCC(c2noc3cc(F)ccc23)CC1)C1COC1 |
| Not Active | O=C(c1ccccc1)N(CCCN1CCC(c2noc3cc(F)ccc23)CC1)CC1CC1 |
| Not Active | CCCN(CCCN1CCC(c2noc3cc(F)ccc23)CC1)C(=O)c1ccccc1 |
| Not Active | O=C(c1ccccc1)N(CCCN1CCC(c2noc3cc(F)ccc23)CC1)C1COC1 |
| Not Active | O=S(=O)(c1ccccc1)N(CCCN1CCC(c2noc3cc(F)ccc23)CC1)C1COC1 |

Same assay, conditions: read-out: EC50

| pEC50 | Structure (SMILES) |
| --- | --- |
| 6.23 | O=C(c1ccccc1)N(CCCN1CCN(c2cccc(Cl)c2Cl)CC1)C1COC1 |
| 7.60 | O=C(c1ccccc1)N(CCCN1CCN(c2ccccn2)CC1)CC1CC1 |
| 7.26 | CCCN(CCCN1CCN(c2ccccn2)CC1)C(=O)c1ccccc1 |
| 7.34 | CC(C)N(CCCN1CCN(c2cccc(Cl)c2Cl)CC1)C(=O)c1ccccc1 |
| 6.76 | O=C(c1ccccc1)N(CCCN1CCN(c2cccc(Cl)c2Cl)CC1)CC1CC1 |

Target: D(2) dopamine receptor (Homo sapiens, UniProt P14416)
Assay: Antagonist activity at human D2 receptor expressed in HEK293 cells incubated for 60 mins by Eu-cAMP tracer based LANCE ultra cAMP assay
Assay type: cell-based
Conditions: hek293

D(2) dopamine receptor, sequence (P14416 whole entry): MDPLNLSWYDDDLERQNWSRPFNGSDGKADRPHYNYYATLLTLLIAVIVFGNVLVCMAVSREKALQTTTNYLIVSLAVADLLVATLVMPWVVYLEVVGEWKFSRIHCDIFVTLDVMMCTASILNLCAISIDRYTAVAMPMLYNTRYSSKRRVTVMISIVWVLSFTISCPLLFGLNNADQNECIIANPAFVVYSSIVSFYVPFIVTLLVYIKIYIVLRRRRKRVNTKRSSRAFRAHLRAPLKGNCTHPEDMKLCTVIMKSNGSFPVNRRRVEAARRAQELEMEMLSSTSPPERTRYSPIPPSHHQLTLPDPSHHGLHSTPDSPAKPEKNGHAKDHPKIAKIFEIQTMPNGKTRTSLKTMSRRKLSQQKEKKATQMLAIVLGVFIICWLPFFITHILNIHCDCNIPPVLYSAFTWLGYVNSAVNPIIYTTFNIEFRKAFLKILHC

| IC50 | Structure (SMILES) |
| --- | --- |
| Not Active | O=C(c1ccccc1)N(CCCN1CCN(c2ccccn2)CC1)CC1CC1 |

Same assay, conditions: read-out: IC50

| pIC50 | Structure (SMILES) |
| --- | --- |
| 8.44 | N#Cc1ccc(S(=O)(=O)N(CCCN2CCC(c3noc4cc(F)ccc34)CC2)C2COC2)cc1 |
| 5.73 | O=C(c1ccccc1)N(CCCN1CCN(c2cccc(Cl)c2Cl)CC1)C1COC1 |
| 8.70 | O=S(=O)(c1ccc(Cl)cc1)N(CCCN1CCC(c2noc3cc(F)ccc23)CC1)C1COC1 |
| 5.16 | CCCN(CCCN1CCN(c2ccccn2)CC1)C(=O)c1ccccc1 |
| 7.73 | CCCN(CCCN1CCC(c2noc3cc(F)ccc23)CC1)C(=O)c1ccccc1 |
| 6.81 | O=C(c1ccccc1)N(CCCN1CCC(c2noc3cc(F)ccc23)CC1)C1COC1 |
| 6.28 | CC(C)N(CCCN1CCN(c2cccc(Cl)c2Cl)CC1)C(=O)c1ccccc1 |
| 8.72 | O=S(=O)(c1ccccc1)N(CCCN1CCC(c2noc3cc(F)ccc23)CC1)C1COC1 |
